Laboratory results from ChEMBL document CHEMBL4715822, “Structure-based lead optimization to improve antiviral potency and ADMET properties of phenyl-1H-pyrrole-carboxamide entry inhibitors targeted to HIV-1 gp120” (Eur J Med Chem, 2018).
Values after ≈ are worked out from the molar mass of the structure shown.

How the values were obtained:
[1] = Protein binding in human plasma assessed as unbound fraction at 5 uM by LC-MS/MS analysis; assay type: ADME, cell-free
[2] = test system: Human immunodeficiency virus 1; experiment: Antiviral activity against pseudovirus HIV-1 HXB-2 harboring Env I424F mutant infected in human U87.CD4.CXCR4 cells assessed as reduction in viral infection pretreated for 30 mins before viral infection and measured after 3 days by luciferase based assay; assay type: functional, cell-based, M:B_HXB2R
How it was run: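 Pseudoviruses made in HEK293T by co-transfecting an Env-deleted backbone (pSG3Δenv or pNL4-3.Luc.R-.E-) with an HXB-2 Env plasmid carrying single or double substitutions; Env sequences confirmed by sequencing. Virus pretreated 30 min with graded compound, added to U87-CD4-CXCR4 cells (1 × 10⁴/well, plated overnight), incubated 3 days. Cells lysed, luciferase measured, IC50 calculated.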

[3] = target: Cytochrome P450 3A4 (Homo sapiens, UniProt P08684); experiment: Inhibition of human liver microsome CYP3A4 using midazolam as substrate incubated for 20 mins by LC-MS/MS analysis; assay type: ADME, microsomes
[4] = Metabolic stability in human liver microsomes assessed as parent compound remaining at 3 uM incubated for 120 mins by LC-MS/MS analysis; assay type: ADME, Microsome; settings: read-out: Stabilty
[5] = Cytotoxicity against human TZM-bl cells assessed as reduction in cell viability incubated for 3 days by XTT assay; assay type: cell-based; settings: TZM-bl cells, time 3 day
[6] = Induction viral infection in pseudovirus HIV1 ADA infected in dog Cf2Th-CCR5 cells incubated for overnight followed by pretreated for 30 mins and added to cells measured after 48 hrs by luciferase-based assay; assay type: cell-based; settings: human immunodeficiency virus 1, cf2th-ccr5, 48.5 h
[7] = Metabolic stability in human liver microsomes assessed as intrinsic clearance at 3 uM incubated for 120 mins by LC-MS/MS analysis; assay type: ADME, Microsome; settings: read-out: CLH
[8] = Solubility in 2 % DMSO at pH 7.4 at 500 uM incubated for 90 mins in shaker by spectrophotometry; assay type: physicochemical
How it was run: (§1)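 DMSO stock diluted to 500 μM in universal aqueous buffer pH 7.4 with 2 or 5% DMSO final; quadruplicate, 90 min shaking at room temperature in filter plate, vacuum filtered; filtrate in 20% acetonitrile read by UV absorbance at six wavelengths. Filtrate/standard ratio binned as ~500, 100–500 or <100 μM.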

[9] = Solubility in 5% DMSO at pH 7.4 at 500 uM incubated for 90 mins in shaker by spectrophotometry; assay type: physicochemical; how it was run: as §1
[10] = Cytotoxicity against human MT2 cells assessed as reduction in cell viability incubated for 4 days by XTT assay; assay type: cell-based; settings: MT2 cells, time 4 day
[11] = Cytotoxicity against dog Cf2Th-CCR5 cells assessed as reduction in cell viability incubated for 48 hrs by XTT assay; assay type: cell-based, Canis lupus familiaris; settings: Cf2Th-CCR5 cells
[12] = Cytotoxicity against human PBMC cells assessed as reduction in cell viability incubated for 1 hr followed by complete medium addition and measured after 48 hrs by XTT assay; assay type: cell-based
[13] = target: Cytochrome P450 2C19 (Homo sapiens, UniProt P33261); experiment: Inhibition of human liver microsome CYP2C19 using mephenytoin as substrate incubated for 20 mins by LC-MS/MS analysis; assay type: ADME, microsomes
[14] = Apparent permeability across basolateral to apical side in human Caco2 cells incubated for 2 hrs by LC-MS/MS analysis; assay type: ADME, cell-based, Caco-2; settings: Caco-2
How it was run: (§2)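 Caco-2 monolayers grown three weeks to differentiate; compound in transport buffer pH 7.4 (glucose, 10 mM HEPES, HBSS) added apical (A-B) or basal (B-A) side, with or without 100 μM verapamil; 2 h incubation, both sides sampled. Lucifer yellow 100 μM on A side checks integrity (≤2% transport). Papp = (dQ/dt)/(C0 × A); efflux ratio = Papp(B→A)/Papp(A→B).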

[15] = Apparent permeability across apical to basolateral side in human Caco2 cells incubated for 2 hrs by LC-MS/MS analysis; assay type: ADME, cell-based, Caco-2; settings: Caco-2; how it was run: as §2
[16] = target: T1, Cytochrome P450 2B6 (Homo sapiens, UniProt P20813); experiment: Inhibition of human liver microsome CYP2B6 using bupropion as substrate incubated for 20 mins by LC-MS/MS analysis; assay type: ADME, microsomes
T1 sequence (P20813 whole entry): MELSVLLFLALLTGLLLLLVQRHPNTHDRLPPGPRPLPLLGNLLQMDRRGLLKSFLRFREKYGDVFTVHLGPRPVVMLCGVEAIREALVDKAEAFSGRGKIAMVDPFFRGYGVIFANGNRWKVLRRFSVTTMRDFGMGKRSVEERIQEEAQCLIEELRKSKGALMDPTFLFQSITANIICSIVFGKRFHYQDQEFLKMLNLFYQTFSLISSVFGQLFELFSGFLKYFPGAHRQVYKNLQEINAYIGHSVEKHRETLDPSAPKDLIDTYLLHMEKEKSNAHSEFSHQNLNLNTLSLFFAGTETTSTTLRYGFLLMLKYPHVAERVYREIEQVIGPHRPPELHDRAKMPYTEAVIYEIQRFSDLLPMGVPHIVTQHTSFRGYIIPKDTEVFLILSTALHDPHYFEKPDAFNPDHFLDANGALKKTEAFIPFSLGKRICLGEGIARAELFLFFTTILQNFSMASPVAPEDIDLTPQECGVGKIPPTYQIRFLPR

Cytochrome P450 2C19, sequence (P33261 whole entry): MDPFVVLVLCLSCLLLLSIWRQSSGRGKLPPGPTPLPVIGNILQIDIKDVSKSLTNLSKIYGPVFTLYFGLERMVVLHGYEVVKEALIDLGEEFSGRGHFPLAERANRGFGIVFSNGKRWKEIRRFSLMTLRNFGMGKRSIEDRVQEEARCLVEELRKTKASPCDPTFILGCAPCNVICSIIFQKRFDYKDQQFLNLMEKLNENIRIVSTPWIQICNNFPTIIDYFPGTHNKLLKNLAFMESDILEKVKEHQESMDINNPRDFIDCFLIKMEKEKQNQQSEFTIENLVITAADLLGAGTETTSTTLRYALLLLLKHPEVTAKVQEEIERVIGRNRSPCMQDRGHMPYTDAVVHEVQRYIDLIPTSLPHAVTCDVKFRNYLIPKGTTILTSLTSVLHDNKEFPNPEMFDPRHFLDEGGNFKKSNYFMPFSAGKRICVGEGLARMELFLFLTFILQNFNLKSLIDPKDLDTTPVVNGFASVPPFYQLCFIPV
Cytochrome P450 3A4, sequence (P08684 whole entry): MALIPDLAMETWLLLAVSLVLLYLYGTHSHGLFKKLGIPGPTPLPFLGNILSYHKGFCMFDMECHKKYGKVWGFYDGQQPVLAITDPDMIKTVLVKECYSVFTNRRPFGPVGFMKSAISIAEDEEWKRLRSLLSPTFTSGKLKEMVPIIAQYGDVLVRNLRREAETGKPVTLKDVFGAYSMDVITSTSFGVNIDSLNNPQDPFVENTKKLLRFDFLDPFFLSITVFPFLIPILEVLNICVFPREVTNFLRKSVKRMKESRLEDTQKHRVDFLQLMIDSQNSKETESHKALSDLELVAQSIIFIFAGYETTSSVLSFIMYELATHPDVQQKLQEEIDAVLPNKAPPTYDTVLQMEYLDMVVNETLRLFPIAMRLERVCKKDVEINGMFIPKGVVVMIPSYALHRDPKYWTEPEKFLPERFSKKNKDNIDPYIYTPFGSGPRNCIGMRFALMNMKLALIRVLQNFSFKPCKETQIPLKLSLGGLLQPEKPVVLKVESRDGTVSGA

Q: With `NC[C@H](NC(=O)c1ccc(-c2ccc(C(F)(F)F)c(F)c2)[nH]1)c1nc(CO)cs1` as the molecule, how does the fraction unbound at 5 µM [1] read?
A: 0.00949

Q: What about the IC50 [2] of the same molecule?
A: 0.88 µM

Q: What about the IC50 [3] of the same molecule?
A: > 25 µM

Q: What about the remaining at 2 h, 3 µM [4] of the same molecule?
A: 88.5%

Q: And the CC50 at 72 h [5]?
A: 21.9 µM

Q: What about the Activity [6] of the same molecule?
A: Non-Toxic

Q: What about the microsomal CLint at 3 µM [7] of the same molecule?
A: 1.8 µL/min/mg

Q: What about the solubility kinetic at […], 500 µM [8] of the same molecule?
A: 100 µM (≈ 42.8 µg/mL)

Q: What about the solubility kinetic at […], 500 µM [9] of the same molecule?
A: 100 µM (≈ 42.8 µg/mL)

Q: What about the CC50 at 96 h [10] of the same molecule?
A: 22.1 µM

Q: What about the CC50 at 48 h [11] of the same molecule?
A: 34 µM

Q: And the CC50 at 49 h [12]?
A: 38.7 µM

Q: And the IC50 [13]?
A: > 25 µM

Q: And the Papp B→A at 2 h [14]?
A: 17.7 ×10⁻⁶ cm/s

Q: What about the Papp A→B at 2 h [15] of the same molecule?
A: 0.602 ×10⁻⁶ cm/s

Q: And the IC50 [16]?
A: > 25 µM
